Measured values from ChEMBL document CHEMBL1143260, “Substrate specificity and screening of the integral membrane protease Pla” (Bioorg Med Chem Lett, 2008).
The source made the active and inactive calls. No cut-off for these calls is given here. Residues, ends and D or L forms follow the SMILES beside them. *: point of attachment. X1 = CN(C)c1ccc(/N=N/c2ccc(C(=O)*)cc2)cc1; EDANS = O=S(=O)(O)c1cccc2c(NCCN*)cccc12

How the values were obtained:
[1] = molecular target: Tissue-type plasminogen activator (Homo sapiens) (UniProt P00750); experiment: Inhibition of recombinant plasminogen activator assessed as conversion of plasminogen to plasmin in fibrinolytic assay
Chain of Tissue-type plasminogen activator (Homo sapiens) (P00750 36-562 limits assumed): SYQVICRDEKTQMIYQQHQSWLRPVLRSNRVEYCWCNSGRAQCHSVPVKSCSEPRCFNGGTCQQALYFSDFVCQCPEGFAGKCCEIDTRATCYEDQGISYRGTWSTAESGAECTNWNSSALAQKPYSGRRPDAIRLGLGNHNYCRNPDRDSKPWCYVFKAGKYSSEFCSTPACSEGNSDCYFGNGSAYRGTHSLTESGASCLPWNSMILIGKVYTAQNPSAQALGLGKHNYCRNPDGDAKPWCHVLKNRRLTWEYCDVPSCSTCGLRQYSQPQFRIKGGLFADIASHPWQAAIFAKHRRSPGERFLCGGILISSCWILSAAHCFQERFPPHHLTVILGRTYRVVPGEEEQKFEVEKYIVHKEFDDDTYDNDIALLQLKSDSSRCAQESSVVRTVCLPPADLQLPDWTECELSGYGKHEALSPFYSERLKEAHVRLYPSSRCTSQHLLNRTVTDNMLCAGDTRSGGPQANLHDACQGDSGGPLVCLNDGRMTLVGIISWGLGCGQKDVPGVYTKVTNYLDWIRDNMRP
Method in brief: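 Fibrin plate functional assay: purified Pla was pre-incubated with the peptide, dissolved in DMSO or water and tested in 2-fold dilutions. Samples were spotted onto an opalescent fibrin film containing plasminogen. No-peptide spots served as controls.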

[2] = molecular target: Tissue-type plasminogen activator (Homo sapiens) (UniProt P00750); experiment: Hydrolysis activity of plasminogen activator by LC-MS analysis
Method in brief: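 Peptides were incubated with Pla, and the reaction mixtures were analysed by LC-MS. Cleavage was assigned from product retention time and mass, for example a DABCYL-Arg-OH fragment.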

[3] = molecular target: Tissue-type plasminogen activator (Homo sapiens) (UniProt P00750); experiment: Inhibition of purified recombinant plasminogen activator by fluorometric assay
[4] = molecular target: Urokinase-type plasminogen activator (Homo sapiens) (UniProt P00749); experiment: Inhibition of urokinase-type plasminogen activator
[5] = molecular target: T1, Plasminogen activator (Yersinia pestis) (UniProt P17811); experiment: Inhibition of plasminogen activator in Yersinia pestis by fluorometric assay
T1 sequence (whole entry): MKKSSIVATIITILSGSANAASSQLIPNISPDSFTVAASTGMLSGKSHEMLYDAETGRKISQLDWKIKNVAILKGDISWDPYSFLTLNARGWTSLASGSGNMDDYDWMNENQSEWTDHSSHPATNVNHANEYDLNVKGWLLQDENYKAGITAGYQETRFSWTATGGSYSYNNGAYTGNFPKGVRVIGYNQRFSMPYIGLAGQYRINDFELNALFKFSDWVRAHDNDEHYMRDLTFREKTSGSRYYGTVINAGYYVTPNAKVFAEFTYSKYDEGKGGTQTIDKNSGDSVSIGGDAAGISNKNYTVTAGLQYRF

[6] = molecular target: T1, Plasminogen activator (Yersinia pestis); experiment: Inhibition of plasminogen activator in Yersinia pestis assessed as conversion of plasminogen to plasmin in fibrinolytic assay
Method in brief: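 Fibrin plate assay. Purified recombinant Pla was pre-incubated with the peptide in 2-fold dilutions (dissolved in DMSO or water), then spotted onto an opalescent fibrin film. Pla converts plasminogen to plasmin, and fibrinolysis appears as a clear spot. Inhibition was judged against spots with no peptide added.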

Compound	Activity [1]	Activity [2]	Activity [3]	Activity [4]	Activity [5]	Activity [6]
CC[C@H](C)[C@H](NC(=O)[C@H](CCCNC(=N)N)NC(=O)[C@H](CCCNC(=N)N)NC(=O)c1ccc(/N=N/c2ccc(N(C)C)cc2)cc1)C(=O)NCCNc1cccc2c(S(=O)(=O)O)cccc12	Active	Active				
CC[C@H](C)[C@H](NC(=O)[C@H](CCCNC(=N)N)NC(=O)[C@H](CCCNC(=N)N)NC(=O)c1ccc(/N=N/c2ccc(N(C)C)cc2)cc1)C(=O)O	inactive	Active				
CN(C)c1ccc(/N=N/c2ccc(C(=O)N[C@@H](CCCNC(=N)N)C(=O)N[C@@H](CCCNC(=N)N)C(=O)O)cc2)cc1	inactive	inactive				
CC[C@H](C)[C@H](NC(=O)[C@H](CCCNC(=N)N)NC(=O)[C@H](CCCNC(=N)N)NC(=O)c1ccc(/N=N/c2ccc(N(C)C)cc2)cc1)C(=O)N[C@@H](CC(=O)O)C(=O)NCCNc1cccc2c(S(=O)(=O)O)cccc12 (X1-RRID-{EDANS})	Active	Active				
CC[C@H](C)[C@H](NC(=O)[C@H](CCCNC(=N)N)NC(=O)[C@H](CCCNC(=N)N)NC(=O)c1ccc(/N=N/c2ccc(N(C)C)cc2)cc1)C(=O)N[C@@H](CC(N)=O)C(=O)O (X1-RRIN-OH)	inactive	Active				
CC[C@H](C)[C@H](NC(=O)[C@H](CCCNC(=N)N)NC(=O)[C@H](CCCNC(=N)N)NC(=O)c1ccc(/N=N/c2ccc(N(C)C)cc2)cc1)C(=O)N[C@@H](CC(N)=O)C(=O)N[C@@H](CCCNC(=N)N)C(=O)O (X1-RRINR-OH)	inactive	Active				
CC[C@H](C)[C@H](NC(=O)[C@H](CCCNC(=N)N)NC(=O)[C@H](CCCNC(=N)N)NC(=O)c1ccc(/N=N/c2ccc(N(C)C)cc2)cc1)C(=O)N[C@@H](CC(N)=O)C(=O)N[C@@H](CCCNC(=N)N)C(=O)N[C@@H](CCC(=O)NCCNc1cccc2c(S(=O)(=O)O)cccc12)C(N)=O (X1-RRINRE(EDANS)-NH2)	Active	Active	Active	inactive	Active	Active
CC[C@H](C)[C@H](NC(=O)[C@H](CCCNC(=N)N)NC(=O)[C@H](CCCNC(=N)N)NC(=O)c1ccc(/N=N/c2ccc(N(C)C)cc2)cc1)C(=O)N[C@@H](CC(N)=O)C(=O)N[C@@H](CCCNC(=N)N)C(=O)N[C@@H](CCC(=O)O)C(=O)NCCNc1cccc2c(S(=O)(=O)O)cccc12 (X1-RRINRE-{EDANS})	Active	Active				
